Source: ChEMBL document CHEMBL1144497 (Bioorg Med Chem, 2007)
Values after ≈ are worked out from the molar mass of the structure shown.

How the values were obtained:
Liver carboxylesterase 1 = target: T1, Liver carboxylesterase 1 (Homo sapiens, UniProt P23141); assay: Activity of human recombinant carboxylesterase 1 assessed as AUDA hydrolysis; design: scale not given: the % may be the effect or the level left
T1 sequence (P23141 whole entry): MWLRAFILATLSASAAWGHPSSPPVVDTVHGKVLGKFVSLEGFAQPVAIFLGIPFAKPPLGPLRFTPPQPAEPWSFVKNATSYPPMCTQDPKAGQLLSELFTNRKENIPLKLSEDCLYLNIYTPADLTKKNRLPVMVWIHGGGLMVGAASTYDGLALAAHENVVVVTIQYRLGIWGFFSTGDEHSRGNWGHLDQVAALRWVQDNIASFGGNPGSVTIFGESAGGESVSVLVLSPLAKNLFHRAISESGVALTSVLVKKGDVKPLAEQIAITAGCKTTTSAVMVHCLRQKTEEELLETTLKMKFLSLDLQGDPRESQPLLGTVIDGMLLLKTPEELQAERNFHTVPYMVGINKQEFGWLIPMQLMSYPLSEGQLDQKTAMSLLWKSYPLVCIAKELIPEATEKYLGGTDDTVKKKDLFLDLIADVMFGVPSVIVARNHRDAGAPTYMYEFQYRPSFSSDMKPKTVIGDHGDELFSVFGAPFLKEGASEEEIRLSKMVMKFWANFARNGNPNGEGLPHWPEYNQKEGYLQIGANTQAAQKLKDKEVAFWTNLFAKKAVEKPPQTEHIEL

Mus musculus [1] = assay: AUC in Swiss Webster mouse at 5 mg/kg, po; format: ADME, organism-based, Plasma; design: dose 5 mg/kg, route oral; settings: in vivo
How it was run: (§1)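 Male Swiss Webster mice, 7 weeks old, dosed by oral gavage at 5 mg/kg in olive oil. AUDA was measured in blood by LC-MS/MS. Cmax, AUC to terminal time and T1/2 were calculated from AUDA blood concentrations.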

[2] = Solubility in oil; format: physicochemical
Cocaine esterase = target: T2, Cocaine esterase (Homo sapiens, UniProt O00748); assay: Activity of human recombinant carboxylesterase 2 assessed as AUDA hydrolysis; design: concentration or dose not given beside the values
T2 sequence (O00748 whole entry): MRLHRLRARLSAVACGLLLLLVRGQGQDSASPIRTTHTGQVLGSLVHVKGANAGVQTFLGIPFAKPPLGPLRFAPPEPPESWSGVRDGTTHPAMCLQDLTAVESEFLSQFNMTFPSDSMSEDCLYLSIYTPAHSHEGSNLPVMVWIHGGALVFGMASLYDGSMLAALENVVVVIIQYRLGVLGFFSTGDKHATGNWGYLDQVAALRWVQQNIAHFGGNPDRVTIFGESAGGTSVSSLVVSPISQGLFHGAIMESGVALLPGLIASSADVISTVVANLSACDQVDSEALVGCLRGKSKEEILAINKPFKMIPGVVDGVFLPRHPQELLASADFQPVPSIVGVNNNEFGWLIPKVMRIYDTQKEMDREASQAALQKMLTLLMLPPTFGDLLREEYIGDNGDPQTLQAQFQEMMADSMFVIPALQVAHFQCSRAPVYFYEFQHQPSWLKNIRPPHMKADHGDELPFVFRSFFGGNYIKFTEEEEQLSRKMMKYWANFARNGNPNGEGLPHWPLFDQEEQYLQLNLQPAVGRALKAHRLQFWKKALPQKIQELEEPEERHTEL
How it was run: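 Ester (100 μM) was incubated with purified baculovirus-expressed human carboxylesterase (hCE-1 or hCE-2, 5 μg; 333 nM) in 0.1 M sodium phosphate pH 7.4 at 37°C. Sampling was at 0, 30 and 60 min, with 60 min reported. Percent free acid (AUDA) formed was measured by LC-MS/MS. Values are averages of three separate measurements.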

[3] = Solubility in sodium phosphate buffer at pH 7.4; format: physicochemical
Mus musculus [4] = assay: Cmax in Swiss Webster mouse at 5 mg/kg, po; format: ADME, organism-based; design: dose 5 mg/kg, route oral; settings: in vivo; how it was run: as §1
[5] = target: T3, Bifunctional epoxide hydrolase 2 (Homo sapiens, UniProt P34913); assay: Inhibition of human soluble epoxide hydrolase by fluorescent based assay
T3 sequence (P34913 whole entry): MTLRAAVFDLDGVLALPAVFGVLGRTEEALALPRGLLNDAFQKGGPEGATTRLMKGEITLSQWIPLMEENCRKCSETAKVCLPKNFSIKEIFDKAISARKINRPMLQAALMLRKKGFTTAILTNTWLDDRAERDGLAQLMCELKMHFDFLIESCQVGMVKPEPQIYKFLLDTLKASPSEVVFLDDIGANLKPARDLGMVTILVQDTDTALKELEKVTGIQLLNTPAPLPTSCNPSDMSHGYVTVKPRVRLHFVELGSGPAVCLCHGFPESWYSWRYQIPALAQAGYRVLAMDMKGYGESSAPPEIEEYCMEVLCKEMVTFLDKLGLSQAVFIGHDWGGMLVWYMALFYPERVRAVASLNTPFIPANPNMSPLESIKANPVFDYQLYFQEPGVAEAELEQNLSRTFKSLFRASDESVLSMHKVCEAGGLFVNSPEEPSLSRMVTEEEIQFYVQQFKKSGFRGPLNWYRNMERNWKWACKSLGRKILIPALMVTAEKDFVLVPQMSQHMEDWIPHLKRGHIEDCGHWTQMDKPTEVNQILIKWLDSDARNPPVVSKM

[6] = target: T3, Bifunctional epoxide hydrolase 2; assay: Inhibition of human soluble epoxide hydrolase by spectrometric based assay
[7] = target: T4, Bifunctional epoxide hydrolase 2 (Mus musculus, UniProt P34914); assay: Inhibition of mouse soluble epoxide hydrolase by spectrometric based assay
T4 sequence (P34914 whole entry): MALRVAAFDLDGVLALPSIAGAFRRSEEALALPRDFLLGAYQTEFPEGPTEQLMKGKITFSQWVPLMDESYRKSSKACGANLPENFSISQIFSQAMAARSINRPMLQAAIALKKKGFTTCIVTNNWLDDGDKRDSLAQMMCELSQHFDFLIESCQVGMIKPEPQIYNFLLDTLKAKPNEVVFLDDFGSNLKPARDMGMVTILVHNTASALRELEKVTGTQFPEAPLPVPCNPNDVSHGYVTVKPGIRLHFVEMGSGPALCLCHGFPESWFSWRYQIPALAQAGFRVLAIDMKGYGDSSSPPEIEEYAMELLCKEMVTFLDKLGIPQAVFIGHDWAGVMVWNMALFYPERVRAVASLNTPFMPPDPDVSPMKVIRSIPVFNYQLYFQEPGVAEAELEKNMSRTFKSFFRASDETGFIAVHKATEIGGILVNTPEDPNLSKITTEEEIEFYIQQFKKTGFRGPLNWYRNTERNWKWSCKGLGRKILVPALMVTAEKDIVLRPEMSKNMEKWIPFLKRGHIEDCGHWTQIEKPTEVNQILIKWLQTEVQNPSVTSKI

Mus musculus [8] = assay: Half life in Swiss Webster mouse at 5 mg/kg, po; format: ADME, organism-based; design: dose 5 mg/kg, route oral; settings: in vivo

Row | Activity (Liver carboxylesterase 1) | AUC (Mus musculus [1]) | solubility [2] | Activity (Cocaine esterase) | solubility [3] | Cmax (Mus musculus [4]) | IC50 [5] | IC50 [6] | IC50 [7] | t1/2 (Mus musculus [8]) | Compound
1 | 41% | 96 ng·h/mL | 25000 µg/mL (≈ 55700 µM) | 39% | 5 µg/mL (≈ 11.1 µM) | 39.5 ng/mL |  |  |  |  | CCCCOC(=O)CCCCCCCCCCCNC(=O)NC12CC3CC(CC(C3)C1)C2
2 |  |  |  |  |  |  | 1.8 nM |  |  |  | C#CCOC(=O)CCCCCCCCCCCNC(=O)NC12CC3CC(CC(C3)C1)C2
3 |  |  |  |  | 10 µg/mL (≈ 21.3 µM) |  |  |  |  |  | CS(=O)(=O)NC(=O)CCCCCCCCCCCNC(=O)NC12CC3CC(CC(C3)C1)C2
4 |  |  |  |  |  |  | 1 nM |  |  |  | CCCOC(=O)CCCCCCCCCCCNC(=O)NC12CC3CC(CC(C3)C1)C2
5 |  |  |  |  |  |  | 2 nM |  |  |  | O=C(NCCCCCCCCCCCC(=O)OCc1ccccc1)NC12CC3CC(CC(C3)C1)C2
6 |  |  |  |  |  |  | 1.5 nM | 230 nM | 50 nM |  | O=C(NCCCCCCCCCCCC(=O)OC12CC3CC(CC(C3)C1)C2)NC12CC3CC(CC(C3)C1)C2
7 | 55% | 110 ng·h/mL | 17000 µg/mL (≈ 37900 µM) | 33% | 1.7 µg/mL (≈ 3.79 µM) | 42.9 ng/mL | 1.2 nM |  |  |  | CC(C)COC(=O)CCCCCCCCCCCNC(=O)NC12CC3CC(CC(C3)C1)C2
8 |  |  |  |  |  |  | 1 nM |  |  |  | C=CCOC(=O)CCCCCCCCCCCNC(=O)NC12CC3CC(CC(C3)C1)C2
9 |  | 47 ng·h/mL | 27000 µg/mL (≈ 60200 µM) | 26% | 5 µg/mL (≈ 11.1 µM) | 13.1 ng/mL | 0.7 nM |  |  | 3.8 h | CCC(C)OC(=O)CCCCCCCCCCCNC(=O)NC12CC3CC(CC(C3)C1)C2 (stereo not drawn)
10 | 100% | 87 ng·h/mL | 5000 µg/mL (≈ 12700 µM) | 100% | 35 µg/mL (≈ 89.2 µM) | 26.9 ng/mL |  |  |  | 2.3 h | O=C(O)CCCCCCCCCCCNC(=O)NC12CC3CC(CC(C3)C1)C2
11 |  |  |  |  |  |  | 2.3 nM |  |  |  | COC(=O)CCCCCCCCCCCNC(=O)NC12CC3CC(CC(C3)C1)C2
12 |  |  |  |  |  |  | 7.6 nM | 220 nM | 50 nM |  | O=C(CCCCCCCCCCCNC(=O)NC12CC3CC(CC(C3)C1)C2)NCC(=O)N[C@H]1O[C@@H](CO)[C@H](O)[C@@H](O)[C@@H]1O
13 |  |  |  |  |  |  | 1.6 nM |  |  |  | CCOC(=O)CCCCCCCCCCCNC(=O)NC12CC3CC(CC(C3)C1)C2
14 | 72% | 84 ng·h/mL | 12000 µg/mL (≈ 27600 µM) | 39% | 7 µg/mL (≈ 16.1 µM) | 29.6 ng/mL | 1.1 nM |  |  | 1.9 h | CC(C)OC(=O)CCCCCCCCCCCNC(=O)NC12CC3CC(CC(C3)C1)C2
15 |  |  | 2000 µg/mL (≈ 2770 µM) |  | 38 µg/mL (≈ 52.6 µM) |  | 7.5 nM | 100 nM | 50 nM |  | CCCCCCCCC(NC(=O)CCCCCCCCCCCNC(=O)NC12CC3CC(CC(C3)C1)C2)C(=O)N[C@H]1O[C@@H](CO)[C@H](O)[C@@H](O)[C@@H]1O (stereo partly drawn)
